From PubChem BioAssay
PKA-R2B act = activators of PKA-R2B holoenzyme, primary screen, biochemical, fluorescence polarization, Cy5-IP20, human | 340,000 tested, 0.079% active | activation, % at 11.4 µM | PKA-R2B holoenzyme dissociation; R2B truncated from residue 108, S112A mutant; 0% DMSO only, 100% 113 µM cGMP | AID 504700, 2011 | cAMP-dependent protein kinase catalytic subunit beta (Homo sapiens) + cAMP-dependent …;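 active = activation above a cutoff set at the mean over all compounds plus 3 SD, cut at about 18% in these data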;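 also: higher means more holoenzyme dissociation and a rise in polarization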
Target sequence (P31323 whole entry, looked up, other chains not shown, the tested form may be a part): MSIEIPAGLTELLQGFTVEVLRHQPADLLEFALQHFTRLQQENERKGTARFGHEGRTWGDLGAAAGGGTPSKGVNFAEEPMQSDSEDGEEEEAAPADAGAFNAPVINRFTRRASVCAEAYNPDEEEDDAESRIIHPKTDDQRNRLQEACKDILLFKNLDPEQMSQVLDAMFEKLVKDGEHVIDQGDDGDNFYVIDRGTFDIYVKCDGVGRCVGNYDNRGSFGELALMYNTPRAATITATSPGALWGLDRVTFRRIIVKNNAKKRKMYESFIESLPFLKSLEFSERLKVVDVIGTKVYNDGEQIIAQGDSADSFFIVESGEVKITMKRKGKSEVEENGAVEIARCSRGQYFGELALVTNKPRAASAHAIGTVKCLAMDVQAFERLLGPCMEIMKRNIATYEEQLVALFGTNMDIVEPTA
PKA-R1A act = activators of PKA-R1A holoenzyme, primary screen, biochemical, fluorescence polarization, Cy5-IP20, bovine R1A, mouse PKAc | cAMP-dependent protein kinase type I-alpha regulatory subunit (Bos taurus) + … | PKA-R1A dissociation; scaled: DMSO 0%, 113 µM cGMP 100% | activation, % at 11.4 µM | 340,000 tested, 0.083% active;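 active = percent activation above the mean of all tested compounds plus 3 SD, cut at about 19% in these data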;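 also: higher means more PKAc released from R1A so a rise in polarization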
MsrA act = bovine MsrA enzyme activators, primary screen, biochemical, absorbance, HTS | Methionine sulfoxide reductase A (Bos taurus) | purified bovine MsrA, absorbance read-out | activation, % at 10.6 µM | 360,000 tested, 0.3% active | AID 602163, 2012; in the data active = activation above about 7.5%
VIM-2 inhibitor = VIM-2 metallo-beta-lactamase inhibitors, primary screen, biochemical, epi-absorbance readout, Pseudomonas aeruginosa enzyme; purified VIM-2, nitrocefin hydrolysis, epi-absorbance fluorescence; inhibition, % at 5.6 µM; 290,000 tested, 0.89% active; AID 1527, 2009;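 active = inhibition above the mean of all tested compounds plus 3 SD, cutoff set per screening run, cut at about 7.5% in these data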;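 also: red hydrolysis product quenches plate fluorescence so inhibitors raise well fluorescence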
IMP-1 inhibitor = IMP-1 metallo-beta-lactamase inhibitors, primary screen, biochemical, epi-absorbance readout, Pseudomonas aeruginosa enzyme; 290,000 tested, 0.45% active; AID 1556, 2009; metallo-beta-lactamase IMP-1 (Pseudomonas aeruginosa); inhibition, % at 5.6 µM; purified IMP-1, nitrocefin hydrolysis, epi-absorbance fluorescence;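 active = inhibition above the mean plus 3 SD of all compounds in the same screening run, cut at about 4.5% in these data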
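system = purified recombinant IMP-1 beta-lactamase | amount = 0.2 nM IMP-1, as dispensed | medium = HEPES buffer pH 7.1 with ZnSO4 and Brij 35 | times = 25 °C, 15 min preincubation, 25 min reaction | detection = plate fluorescence quenching by hydrolysis product, ex 480/em 530 nm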
MsrA inhibitor = bovine MsrA enzyme inhibitors, primary screen, biochemical, absorbance, HTS. Methionine sulfoxide reductase A (Bos taurus). purified bovine MsrA, absorbance read-out. inhibition, % at 15.5 µM. 360,000 tested, 0.75% active; in the data active = inhibition above about 4.5%
MsrA activ conf = bovine MsrA activators, retest, confirmation, biochemical, absorbance, HTS | activation, % at 10.6 µM | AID 602270, 2012 | shares compounds with MsrA act | 1,000 tested, 12% active | purified bovine MsrA, absorbance read-out; in the data active = activation above about 4%;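 also: enzyme coupled to thioredoxin and thioredoxin reductase with NADPH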
Of the large screens only hits and unclear results are named; the others gave an inactive call (follow-up assays come after a bar, where shown). In the library only some 2.1% were active in any assay of this set; here they are far more common.

CCN(CC)C(=O)C1=C(C)N(CCCN2CCCC2=O)C(=O)C(CC(=O)NCc2cccc3ccccc23)C1 (stereo unspecified)	none (no result: VIM-2 inhibitor, IMP-1 inhibitor)
C[C@@H]1CN([C@H](C)CO)C(=O)c2cc(Br)cnc2O[C@H]1CN(C)C(=O)Nc1ccc2c(c1)OCO2	none (no result: VIM-2 inhibitor, IMP-1 inhibitor)
S=c1nc(-c2ccccc2Cl)[nH][nH]1	MsrA act 8.1 | MsrA activ conf inactive
N=c1c(S(=O)(=O)c2ccc(Cl)cc2)cc2c(=O)n3ccccc3nc2n1CCN1CCOCC1	none
CCCCC(=O)NNC(=S)NC(=O)c1cccc([N+](=O)[O-])c1	MsrA act 11.4 | MsrA activ conf inactive
CCOC(=O)Nc1ccc2c(c1)N(C(=O)CN(CC)CC)c1ccccc1CC2	none
Cc1nnc(N/N=C/c2ccccc2F)n1N	none
S=c1[nH]c(-c2ccccc2)cs1	none
Cc1cccc(N2C(=O)c3cccc4cccc(c34)C2=O)c1	none
COC(=O)c1ccc(CNC(=O)c2ccc(OC)c(S(=O)(=O)NC3CC3)c2)cc1	none (no result: VIM-2 inhibitor, IMP-1 inhibitor)
CCC(C)(C)n1nnnc1C(c1ccc(C)cc1)N1CCN(Cc2ccc3c(c2)OCO3)CC1 (stereo unspecified)	MsrA act 8.7 | MsrA activ conf inactive
CCCN(C(=O)c1ccc(N2CCCC2=O)cc1)C1CCS(=O)(=O)C1 (stereo unspecified)	none (no result: VIM-2 inhibitor, IMP-1 inhibitor)
O=C(COC(=O)c1ccc([N+](=O)[O-])s1)NCCc1ccccc1	MsrA act 25.5 (no result: VIM-2 inhibitor, IMP-1 inhibitor, MsrA inhibitor) | MsrA activ conf 15.6
COc1ccc(Nc2nc3c(C)cccc3cc2C#N)cc1	none
Cc1nc(SCC(=O)NCc2ccc3c(c2)OCO3)c(C#N)c2c1CCCC2	MsrA act 9.2 | MsrA activ conf inactive
Oc1ccc(CN2CCN(Cc3ccccc3)CC2)c2cccnc12	none
O=C1C(Nc2ccc(O)cc2)=C/C(=N/S(=O)(=O)c2cccs2)c2ccccc21	MsrA act 9.9, MsrA inhibitor 48.6 | MsrA activ conf 7.9
CN1C[C@@H]2[C@@H]3C(=O)N(Cc4ccccc4)C(=O)[C@@H]3[C@](Cc3ccccc3)(C1=O)N2C(=O)c1ccc(C(C)(C)C)cc1	MsrA act 8.8 (no result: VIM-2 inhibitor, IMP-1 inhibitor) | MsrA activ conf inactive
Cc1cc(NC(=O)C(C)C)ncc1NC(=O)Cc1ccccc1	MsrA act 9.6 | MsrA activ conf inactive
O=C(COc1cc2oc(=O)c3c(c2cc1Cl)CCCC3)NCc1cccnc1	none
CCOc1ccc2c3c(c(=O)oc2c1OCC)CCCC3	none
Cc1oc2c(c1C(=O)c1ccccc1)C(=O)C(=O)c1ccccc1-2	MsrA act 9.3 | MsrA activ conf 13
COC(=O)Cc1[nH]nc2c1C(c1c[nH]c3ccccc13)C(C#N)=C(N)O2 (stereo unspecified)	MsrA act 12 | MsrA activ conf inactive
CCCCCCCCN1C(=O)[C@@H](CC(=O)NCCCCc2ccccc2)C[C@@]2(C(=O)OC)C1=C[C@H](C(C)(C)C)O[C@@H]2C	none (no result: PKA-R2B act, PKA-R1A act, MsrA act, VIM-2 inhibitor, IMP-1 inhibitor)
COC(=O)C1(F)C(=O)NC(=O)NC1OC (stereo unspecified)	none (no result: PKA-R2B act, PKA-R1A act, MsrA act, VIM-2 inhibitor, IMP-1 inhibitor)
O=C1CN(C(=O)COC(=O)c2ccc([N+](=O)[O-])s2)c2ccccc2N1	MsrA act 41.1 (no result: VIM-2 inhibitor, IMP-1 inhibitor, MsrA inhibitor) | MsrA activ conf 20.5
CCOc1ccc(C2CC(=O)c3c([nH]c(C(=O)OC)c3C)C2)cc1OC (stereo unspecified)	none
CSc1ccc(S(=O)(=O)Nc2ccc3c4c(cccc24)CC3)cc1	MsrA act 11 | MsrA activ conf inactive
CCCCOCC1CN(CCCC)S(=O)(=O)c2c(cccc2N(C)S(=O)(=O)c2ccc(C)cc2)O1 (stereo unspecified)	none (no result: PKA-R2B act, PKA-R1A act, MsrA act, VIM-2 inhibitor, IMP-1 inhibitor)
